Data from ChEMBL document CHEMBL1268987, “Identification of 2-oxo-N-(phenylmethyl)-4-imidazolidinecarboxamide antagonists of the P2X(7) receptor” (Bioorg Med Chem Lett, 2010).
pIC50: −log10 of the molar value. Values after ≈ are worked out from the molar mass of the structure shown. Each block holds one compound with its values, some of them ahead of it. Active and inactive are the calls of the source. The rule behind the calls is not given here.

Experiments:
[1] = Oral bioavailability in dog at 1 mg/kg, iv and 3 mg/kg, po; type: ADME, organism-based, Canis lupus familiaris; settings: in vivo
In short: (§1)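 Cross-species pharmacokinetics (rat, dog, monkey), n = 3 per species. Parameters were derived from 1 mg/kg iv or 3 mg/kg po profiles: blood clearance, Vss, half-life and oral bioavailability.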

[2] = Oral bioavailability in monkey at 1 mg/kg, iv and 3 mg/kg, po; type: ADME, organism-based, Macaca mulatta; settings: rhesus monkey, in vivo; in short: as §1
[3] = Volume of distribution at steady state in rat at 1 mg/kg, iv and 3 mg/kg, po; type: ADME, organism-based; settings: in vivo, read-out: Vdss; in short: as §1
[4] = Volume of distribution at steady state in monkey at 1 mg/kg, iv and 3 mg/kg, po; type: ADME, organism-based, Macaca mulatta; settings: rhesus monkey, in vivo, read-out: Vdss; in short: as §1
[5] = Volume of distribution at steady state in dog at 1 mg/kg, iv and 3 mg/kg, po; type: ADME, organism-based, Canis lupus familiaris; settings: in vivo, read-out: Vdss; in short: as §1
[6] = target: T1, P2X purinoceptor 7 (Rattus norvegicus, UniProt Q64663); test: Antagonist activity at rat recombinant P2X7 receptor; type: functional
T1 sequence (Q64663 whole entry): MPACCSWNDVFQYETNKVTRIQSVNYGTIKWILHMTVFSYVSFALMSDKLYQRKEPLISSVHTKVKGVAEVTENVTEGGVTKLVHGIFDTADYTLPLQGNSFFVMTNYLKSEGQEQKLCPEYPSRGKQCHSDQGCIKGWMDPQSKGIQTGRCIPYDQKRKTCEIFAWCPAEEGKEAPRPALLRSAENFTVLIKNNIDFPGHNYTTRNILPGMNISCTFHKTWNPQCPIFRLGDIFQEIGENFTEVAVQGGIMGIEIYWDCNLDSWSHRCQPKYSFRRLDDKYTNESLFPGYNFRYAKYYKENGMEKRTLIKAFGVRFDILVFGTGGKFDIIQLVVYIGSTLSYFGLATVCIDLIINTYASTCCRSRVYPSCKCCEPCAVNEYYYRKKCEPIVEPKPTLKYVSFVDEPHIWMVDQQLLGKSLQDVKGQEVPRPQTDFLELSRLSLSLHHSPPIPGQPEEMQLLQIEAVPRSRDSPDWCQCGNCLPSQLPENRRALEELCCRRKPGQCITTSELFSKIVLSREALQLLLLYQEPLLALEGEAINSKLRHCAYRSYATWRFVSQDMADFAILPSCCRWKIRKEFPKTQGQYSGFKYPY

[7] = Clearance in dog blood at 1 mg/kg, iv and 3 mg/kg, po; type: ADME, organism-based, Canis lupus familiaris; in short: as §1
[8] = Half life in monkey at 1 mg/kg, iv and 3 mg/kg, po; type: ADME, organism-based, Macaca mulatta; settings: rhesus monkey, in vivo; in short: as §1
[9] = Clearance in rat blood at 1 mg/kg, iv and 3 mg/kg, po; type: ADME, organism-based; in short: as §1
[10] = Half life in rat at 1 mg/kg, iv and 3 mg/kg, po; type: ADME, organism-based; settings: in vivo; in short: as §1
[11] = Half life in dog at 1 mg/kg, iv and 3 mg/kg, po; type: ADME, organism-based, Canis lupus familiaris; settings: in vivo; in short: as §1
[12] = Clearance in monkey blood at 1 mg/kg, iv and 3 mg/kg, po; type: ADME, organism-based, Macaca mulatta; settings: rhesus monkey; in short: as §1
[13] = target: T2, P2X purinoceptor 7 (Homo sapiens, UniProt Q99572); test: Antagonist activity at human recombinant P2X7 receptor expressed in HEK293 cells by ethidium accumulation assay; type: functional, cell-based
T2 sequence (Q99572 whole entry): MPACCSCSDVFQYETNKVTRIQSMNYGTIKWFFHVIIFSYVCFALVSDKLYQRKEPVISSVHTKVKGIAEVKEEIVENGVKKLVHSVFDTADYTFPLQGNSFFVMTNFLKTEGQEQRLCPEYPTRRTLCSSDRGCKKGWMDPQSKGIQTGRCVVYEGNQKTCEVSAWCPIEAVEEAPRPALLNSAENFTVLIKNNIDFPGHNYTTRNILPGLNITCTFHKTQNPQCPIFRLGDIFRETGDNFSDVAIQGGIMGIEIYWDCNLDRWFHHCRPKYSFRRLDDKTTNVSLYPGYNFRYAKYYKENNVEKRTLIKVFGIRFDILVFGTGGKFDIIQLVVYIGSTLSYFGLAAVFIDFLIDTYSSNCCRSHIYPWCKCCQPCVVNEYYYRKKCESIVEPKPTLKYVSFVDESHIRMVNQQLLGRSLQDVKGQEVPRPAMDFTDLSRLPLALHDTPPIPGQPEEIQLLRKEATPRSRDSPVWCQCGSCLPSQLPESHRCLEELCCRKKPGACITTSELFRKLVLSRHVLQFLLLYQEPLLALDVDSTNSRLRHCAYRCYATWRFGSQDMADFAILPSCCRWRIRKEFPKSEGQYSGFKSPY
In short: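 Ethidium accumulation read-out: ATP activation of the receptor opens a large pore, and uptake of ethidium bromide dye into the cells is measured by fluorescence.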

[14] = test system: MDCK; test: Efflux ratio of permeability from apical to basolateral side over basolateral to apical side in MDCK cells expressing MDR; type: ADME, cell-based, Canis lupus familiaris; settings: dog
[15] = (§2) Clearance in rat blood at 1 mg/kg, iv; type: ADME, organism-based; parameters: dose 1 mg/kg, route intravenous; settings: blood
In short: (§3)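 Rat blood clearance was determined after a single iv infusion at 1 mg/kg.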

[16] = Half life in rat blood at 1 mg/kg, iv; type: ADME, organism-based; parameters: dose 1 mg/kg, route intravenous
[17] = Drug level in rat chronic joint pain model blood at 20 mg/kg, po after 1 hr; type: ADME, organism-based; parameters: dose 20 mg/kg, route oral; settings: read-out: Drug uptake
In short: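 In the rat chronic joint pain model, blood concentrations were measured 1.0 h after a 20 mg/kg oral dose.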

[18] = Solubility of the compound in FeSSIF; type: physicochemical
[19] = Ratio of drug level in brain to plasma in rat chronic joint pain model at 20 mg/kg, po after 1 hr; type: ADME, organism-based; parameters: dose 20 mg/kg, route oral; settings: brain and plasma, read-out: BBR
[20] = test system: Rattus norvegicus; test: Reversal of FCA-induced hypersensitivity in rat chronic joint pain model at 20 mg/kg, po after 1 to 6 hrs; type: functional, organism-based; parameters: dose 20 mg/kg
In short: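 Chronic joint pain model in rat. Hypersensitivity was induced by intra-articular FCA, and oral dosing at 20 mg/kg began 13 days post FCA. Response was assessed at 1, 3 and 6 h post-dose. Celecoxib at 30 mg/kg po served as comparator.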

[21] = Protein binding in rat plasma; type: ADME, cell-free; settings: read-out: PPB (converted)
[22] = Oral bioavailability in rat at 1 mg/kg, iv and 3 mg/kg, po; type: ADME, organism-based; settings: in vivo; in short: as §1
[23] = test system: Rattus norvegicus; test: as §2; type: ADME, organism-based; parameters: dose 1 mg/kg, route intravenous; settings: in vivo; in short: as §3
[24] = Metabolic stability in rat liver microsomes assessed as intrinsic clearance measured per gram of tissue; type: ADME, Microsome
[25] = Lipophilicity, log D of the compound at pH 7.4; type: physicochemical; settings: buffer
[26] = Cmax in rat at 3 mg/kg, po; type: ADME, organism-based; parameters: dose 3 mg/kg, route oral; settings: in vivo
[27] = Half life in rat at 3 mg/kg, po; type: ADME, organism-based; parameters: dose 3 mg/kg, route oral; settings: in vivo
[28] = Clearance in rat at 3 mg/kg, po; type: ADME, organism-based; parameters: dose 3 mg/kg, route oral; settings: in vivo

bioavailability [1]: 69%
bioavailability [2]: 57%
Vd [3]: 1 L/kg
Vd [4]: 1.1 L/kg
Vd [5]: 0.9 L/kg
pIC50 [6]: 6.60
clearance [7]: 14 mL/min/kg
half-life [8]: 0.9 h
clearance [9]: 9 mL/min/kg
half-life [10]: 1.5 h
half-life [11]: 0.7 h
clearance [12]: 17 mL/min/kg
Compound: CN1C(=O)CC[C@H]1C(=O)NCc1cccc(C(F)(F)F)c1Cl [GSK1482160]

pIC50 [13]: 8.40
Compound: CN1C(=O)COC[C@H]1C(=O)NCc1cccc(C(F)(F)F)c1Cl

pIC50 [13]: 7.50
Ratio [14]: 3.2
Compound: CN1CCC(N2C[C@@H](C(=O)NCc3cccc(C(F)(F)F)c3Cl)N(C)C2=O)CC1

pIC50 [13]: 8.00
Ratio [14]: 1.9
Compound: Cc1cc(N2C[C@@H](C(=O)NCc3cccc(C(F)(F)F)c3Cl)N(C)C2=O)ccn1

clearance [15]: 49 mL/min/kg
pIC50 [13]: 8.00
half-life [16]: 0.4 h
Compound: CN1C[C@@H](C(=O)NCc2cccc(Cl)c2Cl)N(C)C1=O

pIC50 [13]: 7.60
Compound: CN1C(=O)C(C)(C)C[C@H]1C(=O)NCc1cccc(C(F)(F)F)c1Cl

pIC50 [13]: 7.60
Ratio [14]: 11.9
Compound: CN1C(=O)N(CCN2CCOCC2)C[C@H]1C(=O)NCc1cccc(C(F)(F)F)c1Cl

pIC50 [13]: 8.60
Compound: CN1C(=O)N(c2cn(C)cn2)C[C@H]1C(=O)NCc1cccc(C(F)(F)F)c1Cl

bioavailability [1]: 100%
concentration at 1 h [17]: 56.4 µM
clearance [15]: 6 mL/min/kg
solubility [18]: 780 µg/mL (≈ 2580 µM)
pIC50 [13]: 8.00
bioavailability [2]: 99%
Vd [3]: 1.3 L/kg
Vd [4]: 1.2 L/kg
Vd [5]: 0.8 L/kg
half-life [16]: 2.8 h
Kp at 1 h [19]: 0.3
clearance [7]: 2 mL/min/kg
fraction unbound [21]: 0.35
bioavailability [22]: 100%
half-life [8]: 2.9 h
clearance [9]: 6 mL/min/kg
half-life [10]: 2.8 h
half-life [11]: 5.7 h
clearance [12]: 7 mL/min/kg
Compound: CN1C(=O)NC[C@H]1C(=O)NCc1ccc(Cl)cc1Cl
Activity [20]: Active

pIC50 [13]: 7.60
Compound: CN1C(=O)NC[C@H]1C(=O)NCc1cccc(Cl)c1Cl

pIC50 [13]: 8.30
Ratio [14]: 4.4
Compound: Cc1ncccc1N1C[C@@H](C(=O)NCc2cccc(C(F)(F)F)c2Cl)N(C)C1=O

pIC50 [13]: 8.40
Ratio [14]: 5.3
Compound: CN1C(=O)N(c2nccn2C)C[C@H]1C(=O)NCc1cccc(C(F)(F)F)c1Cl

clearance [23]: 30 mL/min/kg
pIC50 [13]: 8.70
half-life [16]: 0.6 h
CLint scaled [24]: < 0.5 mL/min/g
Compound: CN1C[C@@H](C(=O)NCc2ccc(Cl)cc2Cl)N(C)C1=O

pIC50 [13]: 8.40
Ratio [14]: 2.1
Compound: CN1C(=O)NC[C@H]1C(=O)NCc1cccc(C(F)(F)F)c1Cl

pIC50 [13]: 8.40
Compound: CN1C(=O)C(F)(F)C[C@H]1C(=O)NCc1cccc(C(F)(F)F)c1Cl

pIC50 [13]: 7.80
Compound: CN1C(=O)OC[C@H]1C(=O)NCc1cccc(C(F)(F)F)c1Cl

pIC50 [13]: 7.10
Compound: Cc1cccc(N2C[C@@H](C(=O)NCc3cccc(C(F)(F)F)c3Cl)N(C)C2=O)n1

concentration at 1 h [17]: 16.8 µM
pIC50 [13]: 8.00
Ratio [14]: 4.9
Kp at 1 h [19]: < 0.1
pIC50 [6]: 7.20
logD [25]: 2.2
Cmax [26]: 1070 ng/mL
half-life [27]: 2.3 h
CL/F [28]: 17 mL/min/kg
Compound: Cc1ncccc1N1C[C@@H](C(=O)NCc2ccc(Cl)cc2Cl)N(C)C1=O
Activity [20]: inactive
